Data set [1] in a line: Drug uptake in cytoplasm of human NCTC-2544 cells at 10 uM after 2 hrs by fluorescence microphotography. Format: ADME, cell-based. Particulars: nctc-2544, 2 h. In a few lines:
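NCTC-2544 cells attached in Petri dishes, given compound at 10 μM for 2 h, washed with HBSS. Then 30 min with Rhodamine 123 (mitochondria), LysoTracker RED, CellMask Orange (plasma membrane) or ER-Tracker. Blue compound fluorescence overlaid on probe images by video-confocal microscopy.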

In data set [2] the test system is Jurkat. Briefly: Phototoxicity in 2.5 J/cm'2 UV-A irradiated human Jurkat cells after 72 hrs by MTT assay. The data set is classed as functional, cell-based. Particulars: light or radiation study. In short, it runs like this: (§1)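 HL-60 and Jurkat (8×10³/well, RPMI-1640) and MCF-7, LoVo, NCTC-2544 (5×10³/well; DMEM or Ham's F12) preincubated 18 h at 37 °C, 5% CO₂. Compound in DMSO diluted in HBSS pH 7.2, 30 min at 37 °C, then UV-A at 2.5 or 3.75 J/cm². Medium replaced, 72 h incubation, MTT read-out. IC50 as mean ± SEM of three experiments.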
A general note: Tetrazolium dyes change colour on reduction, which living cells bring about.

The test system of data set [3] is MCF7. Put plainly: Phototoxicity in 3.75 J/cm'2 UV-A irradiated human MCF7 cells after 72 hrs by MTT assay. The data set is classed as functional, cell-based. The note with it: MCF7, light or radiation study. In short, it runs like this: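 Seeded at 5 × 10³ cells/well with 10% FBS: MCF-7 and NCTC-2544 in DMEM, LoVo in Ham's F12. Pre-incubated 18 h at 37 °C, 5% CO2. Compound (DMSO stock diluted in HBSS pH 7.2) was applied for 30 min at 37 °C, then UV-A irradiation (mainly 365 nm, 4.0 mW/cm²). Medium was restored for 72 h before MTT. IC50 is the mean ± SEM of three experiences.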

The subject of data set [4] is LoVo. Put plainly: Phototoxicity in 2.5 J/cm'2 UV-A irradiated human LoVo cells after 72 hrs by MTT assay. Format: functional, cell-based. Particulars: light or radiation study. In a few lines: as §1
For data set [5], the system named is MCF7. Briefly: Phototoxicity in 2.5 J/cm'2 UV-A irradiated human MCF7 cells assessed as cell viability after 72 hrs by MTT assay in presence of radical scavenger DMTU. The data set is classed as functional, cell-based. In a few lines:
(§2)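 MCF-7 cells given compound plus scavenger in HBSS, 30 min at 37 °C, then UV-A (2.5 J/cm², 365 nm lamp). Medium replaced; viability by MTT after 72 h. Means ± SEM of at least three independent experiments.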

The test system of data set [6] is MCF7. Briefly: Phototoxicity in 2.5 J/cm'2 UV-A irradiated human MCF7 cells assessed as cell viability after 72 hrs by MTT assay in presence of radical scavenger BHA. The data set is classed as functional, cell-based. In short, it runs like this: as §2
In data set [7] the test system is Jurkat. Briefly: Induction of apoptosis in 3.75 J/cm'2 UV-A irradiated human Jurkat cells assessed as late apoptotic cells at 5 uM after 24 hrs by Annexin-V-FITC and propidium iodide based flow cytometry (reference value: 2.9 %). The data set is classed as functional. (In general: Flow cytometry measures light scatter and fluorescence of single cells or particles in a stream.)

The test system of data set [8] is Jurkat. Briefly: Induction of apoptosis in 3.75 J/cm'2 UV-A irradiated human Jurkat cells assessed as viable cells at 10 uM after 24 hrs by Annexin-V-FITC and propidium iodide based flow cytometry (reference value: 91%). Particulars: light or radiation study, read-out: Activity. The data set is classed as functional.
Data set [9] deals with Jurkat. Briefly: Induction of apoptosis in 3.75 J/cm'2 UV-A irradiated human Jurkat cells assessed as early apoptotic cells at 10 uM after 24 hrs by Annexin-V-FITC and propidium iodide based flow cytometry (reference value: 1.9 %). The data set is classed as functional.
In data set [10] the test system is Jurkat. Briefly: Cell cycle arrest in UV-A irradiated human Jurkat cells assessed as accumulation at G1 phase at 5 uM after 24 hrs by propidium iodide based flow cytometry (reference value: 64.4 %). The data set is classed as functional. In a few lines: (§3)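 Exponentially growing Jurkat cells (5×10^5) irradiated with UV-A (365 nm lamp, 2.5 J/cm²) in presence of compound. After 24 h: fixed in ice-cold 70% ethanol, lysed with RNAse A, stained with PI (10 µg/ml), analysed by flow cytometry. Phases calculated on living cells; subG1 is hypodiploid DNA peak.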

Data set [11] deals with Jurkat. Put plainly: Cell cycle arrest in UV-A irradiated human Jurkat cells assessed as accumulation at G2/M phase at 5 uM after 24 hrs by propidium iodide based flow cytometry (reference value: 10.3 %). The data set is classed as functional. In short, it runs like this:
as §3

Data set [12] deals with Jurkat. Briefly: Cell cycle arrest in UV-A irradiated human Jurkat cells assessed as accumulation at Sub G1 phase at 5 uM after 24 hrs by propidium iodide based flow cytometry (reference value: 0.1 %). Format: functional. In a few lines: as §3
Data set [13] has as its system Jurkat. Put plainly: Induction of apoptosis in UV-A irradiated human Jurkat cells assessed as loss of mitochondrial membrane potential after 6 hrs by cytofluorimetric analysis. Format: functional, cell-based. In short, it runs like this: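 Jurkat cells 6, 12 and 24 h after UV-A (2.5 J/cm²) with compound, resuspended in HBSS with JC-1 (1 μg/ml). Green (FL1) and orange (FL2) fluorescence collected by flow cytometry, ≥10000 events; cells with monomeric JC-1 counted as collapsed potential. Mean ± SEM of three experiments.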

Data set [14] concerns Jurkat. Briefly: Induction of apoptosis in UV-A irradiated human Jurkat cells assessed as increase in number of damaged lysosomes at 5 to 10 uM by acridine orange-based flow cytometry. The data set is classed as functional, cell-based. In short, it runs like this:
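Lysosomal stability in Jurkat cells 6, 12 and 24 h after UV-A (2.5 J/cm²) with compound. Cells resuspended in RPMI-1640 with 1 µM acridine orange; flow cytometry, excitation 488 nm, emission in FL3. Mean ± SEM of three experiments.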

Data set [15] relates to Nucleic Acid. Briefly: Binding affinity to salmon testes DNA at drug/DNA ratio of 0.03 by linear dichroism analysis. Format: nucleic-acid assay. The note with it: Salmonidae. In a few lines: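 Flow linear dichroism in 10 mM phosphate buffer pH 7.2. Samples oriented in a rotating cylindrical cuvette (0.14 cm path, 800 rpm) at several drug/DNA ratios.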
Data set [16] concerns Nucleic Acid. Briefly: Induction of photo-induced supercoiled Escherichia coli pBR322 DNA damage at drug:DNA ratio of 1:3 by agarose gel electrophoresis in presence of mannitol. The data set is classed as nucleic-acid assay. In a few lines: (§4)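 Supercoiled pBR322 (100 ng) in 10 mM phosphate buffer pH 7.2 irradiated with UV-A (3.75 J/cm²) at [DNA]/[drug] 1/3, with additives, under nitrogen or in deuterated buffer as stated. Aliquots then incubated at 37 °C with Fpg or Endo III. Run on 1% agarose in TAE, 80 V for 2 h, stained with ethidium bromide; Form I/II fractions from band densitometry.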

Data set [17] concerns Nucleic Acid. Put plainly: Induction of photo-induced supercoiled Escherichia coli pBR322 DNA damage at drug:DNA ratio of 1:3 by agarose gel electrophoresis in presence of DABCO. Format: nucleic-acid assay. In a few lines:
as §4

In data set [18] the test system is Nucleic Acid. Briefly: Induction of photo-induced supercoiled Escherichia coli pBR322 DNA damage assessed as single strand break at drug:DNA ratio of 1:3 by agarose gel electrophoresis in presence of D2O buffer. The data set is classed as nucleic-acid assay. In a few lines: as §4
The subject of data set [19] is Jurkat. Put plainly: Induction of lipid peroxidation in 2.5 J/cm'2 UV-A irradiated human Jurkat cells assessed as increase in TBARS formation after 24 hrs by thiobarbituric acid assay. The data set is classed as functional, cell-based. In a few lines: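 Lipid peroxidation measured as MDA–thiobarbituric acid adducts, with BHT added to samples; calibrated to a 1,1,3,3-tetraethoxypropane standard curve; protein by Peterson method.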

Data set [20] relates to Nucleic Acid. Put plainly: Induction of photo-induced Escherichia coli pBR322 DNA damage at drug:DNA ratio of 3:1 by agarose gel electrophoresis in presence of endonuclease III.

As usually defined, the IC50 is the midpoint of a concentration-inhibition curve.

Activity calls are given as the source filed them. The rule behind the calls is not given here.

With `CCOC(=O)c1c2c(c(C)n1C)-c1c(cc(S(=O)(=O)c3ccccc3)c(=O)n1C)CC2`, in data set [1], the Drug uptake result is listed as “Active”. Besides, the IC50 in data set [2] was 1200 nM; in [3] it was 1300 nM; in [4], 700 nM. In addition, the result in data set [5], in [6], in data set [15], in data set [16] and in data set [17] was inactive. Besides, the Activity in data set [7] is 11%; in data set [9], 23.9%; in [10], 48.9%; in data set [11], 4.2%; in [12], 10.5%; in [19], “Dose-dependent effect”. The viability at 10 µM in [8] is 45.2%. In addition, the outcome in data set [13], in data set [14], in data set [18] and in data set [20] was Active.

The record behind these values is ChEMBL document CHEMBL2176901, “Pyrrolo[3,4-h]quinolinones a new class of photochemotherapeutic agents” (Bioorg Med Chem, 2011).
